# Dynein cargo inh: inhibitors of GR-EGFP nuclear translocation, primary screen, dynein cargo transport inhibitor project, imaging, high-content, 3617.4 mouse cells | z-score, hits read low | AID 1381, 2008 | 220,000 compounds, 0.47% hits | test concentration mostly 20 µM; stimulated with dexamethasone, 1 µM; hits give low values;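 active = plate z-score of nuclear minus cytoplasmic receptor signal below a set negative limit, without overly bright fluorescence or cell loss, cut at about -3.5 in these data, passing the limit was not always enough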;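 note: z-score of nuclear minus cytoplasmic ring GR-EGFP intensity difference per well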
#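 Buffer or medium: tet-free, stripped-serum medium; Also added: dexamethasone, 1.0 µM final; Technique: high-content fluorescence imaging after fixation; Times: 48 h induction, 1 h compound, 30 min dex at 37 °C; Read-out: per-cell GR-EGFP intensity, nucleus versus surrounding cytoplasmic ring, well-averaged.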
# Mdm2-MdmX inh: inhibitors of human Mdm2-MdmX association, primary screen, cell-based, luminescence, split luciferase, SaOS-2, uHTS | AID 485346, 2010 | 330,000 compounds, 3% hits | inhibition, % at 8 µM | Protein Mdm4 (Homo sapiens) + E3 ubiquitin-protein ligase Mdm2 (Homo sapiens), … | SaOS-2 split-luciferase Mdm2/MdmX complementation;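 active = inhibition of at least 50% at 8 µM in the primary screen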
# UPR XBP1 act: activators of adaptive XBP1 UPR arm, primary screen, cell-based, CHO-XBP1 luciferase reporter, luminescence, uHTS. 330,000 compounds, 0.33% hits. activation, % at 20 µM. IRE1-XBP1 UPR activation; percent of tunicamycin response, DMSO as zero;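 active = versus positive control, 20 µM dose yields 30% or more activation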;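 note: 100% = tunicamycin at 10 µg/mL and 0% = DMSO only wells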
#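 Material: IRE1-XBP1 luciferase reporter CHO line / Quantity: one thousand reporter cells per well / Buffer or medium: F12 with 10% serum / Compound: 20 µM single concentration, DMSO 1% / Times: 6 h treatment, 37 °C / Detection: Steady-Glo luciferase glow luminescence, 10 min after reagent addition / Benchmarks: tunicamycin high, DMSO low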
# CHOP UPR activ: activators of apoptotic CHOP UPR arm, primary screen, cell-based, CHO-CHOP luciferase reporter, luminescence, uHTS; UPR activation; percent of tunicamycin response over DMSO baseline; activation, % at 10 µM; 330,000 compounds, 0.34% hits; AID 449763, 2010;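 active = at 10 µM dose, activation of 40% or more, normalized to positive control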;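 note: 100% = tunicamycin at 10 µg/mL and 0% = DMSO alone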
#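 measured by = luciferase luminescence | assay system = CHO-CHOP cells, stable luciferase reporter of PERK-eIF2a-CHOP signalling | amount = 500 reporter cells seeded per well | timing = 6 h compound exposure at 37 °C after overnight seeding | controls = positive tunicamycin 10 µg/mL, negative DMSO alone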
# Beta2AR agonist: beta2AR agonists driving receptor internalization, primary screen, cell-based, FAP fluorogen, flow cytometry; Am2.2-beta2AR cells; 340,000 compounds, 0.43% hits; response, % (concentration not given with the values); Beta-2 adrenergic receptor (Homo sapiens), P07550;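 active = response above a set limit, near 3 SD of response in nonfluorescent compounds, cut at about 42% in these data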
# Mdm2 ligase inh: MDM2-luciferase reporter signal enhancers, primary screen, MDM2 E3 ligase inhibitor project, cell-based, luminescence, 1536-well. E3 ubiquitin-protein ligase Mdm2 (Homo sapiens), Q00987. cell-based MDM2 ubiquitination luciferase reporter, 2 h; 0 = plate control, 100 = twice control, blank-subtracted. signal enhancement, % at 5 µM. 210,000 compounds, 0.11% hits. AID 1230, 2008;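 active = signal enhancement of 30% or more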;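 note: luminescence tracks abundance of the self-degrading MDM2-luciferase fusion protein; higher signal means inhibition of MDM2 E3 ligase activity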
# Target sequence (Q00987 whole entry, looked up, the tested form may be a part): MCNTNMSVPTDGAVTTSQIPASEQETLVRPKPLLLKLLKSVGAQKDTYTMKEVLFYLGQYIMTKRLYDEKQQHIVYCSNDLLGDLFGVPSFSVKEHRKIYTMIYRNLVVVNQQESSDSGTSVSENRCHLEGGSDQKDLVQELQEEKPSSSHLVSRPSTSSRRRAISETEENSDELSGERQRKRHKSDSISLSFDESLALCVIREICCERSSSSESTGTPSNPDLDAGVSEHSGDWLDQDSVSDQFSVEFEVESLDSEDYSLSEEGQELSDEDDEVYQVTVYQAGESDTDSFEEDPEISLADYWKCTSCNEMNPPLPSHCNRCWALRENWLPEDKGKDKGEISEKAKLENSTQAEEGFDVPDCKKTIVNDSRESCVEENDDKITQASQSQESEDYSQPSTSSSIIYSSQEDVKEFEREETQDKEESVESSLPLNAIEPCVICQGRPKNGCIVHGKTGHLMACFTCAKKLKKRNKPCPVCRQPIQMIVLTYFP
#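 test system = mammalian cells stably expressing self-ubiquitinating, self-degrading MDM2 E3–luciferase fusion | quantity = 2000 cells/well | incubation = cell settling 4 h, compound treatment 2 h, both 37 °C | signal = luminescence with SteadyLite reagent, 15 min at room temperature | evaluation = % enhancement relative to plate controls after blank subtraction | benchmarks = plate controls and plate blanks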
# Mdm2-MdmX conf: Mdm2-MdmX complex disruptors, retested hits, confirmation, luminescence, single concentration; shares compounds with Mdm2-MdmX inh; Mdm2-MdmX binding, luminescent assay; inhibition, % at 8 µM; 10,000 compounds, 55% hits; AID 489028, 2010; in the data active = inhibition above about 40%
# Full FLuc ctr: full-length luciferase signal inhibition, confirmation, counter-screen for Mdm2/MdmX interaction inhibitor project, cell-based, single concentration, SaOS-2; shares compounds with Mdm2-MdmX inh; SaOS-2 full-length luciferase counterscreen, luminescence; inhibition, % at 8 µM; 6,200 compounds, 77% hits; AID 504607, 2011;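 active = mean inhibition at 8 µM reaching about 37%, which flags the compound as non-specific, limit read from the data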;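 note: p53-null SaOS-2 cells with luciferase driven by a doxycycline-inducible promoter; compound on cells about two nights before reading with doxycycline added after day one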
# Numbers without * were called inactive; . = not tested or not shown. Sampled rows, rich in hits. Any-hit rate of the full collection: about 3.7%.
SMILES,Dynein cargo inh,Mdm2-MdmX inh,UPR XBP1 act,CHOP UPR activ,Beta2AR agonist,Mdm2 ligase inh,Mdm2-MdmX conf,Full FLuc ctr
CC(=O)c1c(C)[nH]c(C(=O)Nc2nc(-c3ccc(-c4ccccc4)cc3)cs2)c1C,1.3,87*,7,14,25,-12,44*,100*
CCN(CC)CCOc1ccc2c(c1)C(=NO)c1cc(OCCN(CC)CC)ccc1-2,1,96*,-5,-1,15,-14,91*,44*
O=C(C[n+]1ccc(/C=C/c2ccccc2)cc1)c1ccc2c(c1)OCCO2,-2.1,75*,-1,-2,6,-7,29,.
COc1ccccc1C(=O)NC(=O)COC(=O)c1nc(Cl)ccc1Cl,.,5,-1,-1,-13,.,.,.
N#CC(C(=O)Nc1ccc(Cl)c(Cl)c1)=C1Nc2ccccc2N1,-0.16,59*,14,1,-11,-17,31,37*
COc1cc(/C=C2/CC/C(=C/c3ccc(O)c(OC)c3)C2=O)ccc1O,-1,31,3,0,-12,-1,.,.
O=C1OCCN1c1c(-c2ccccc2)c(-c2cccs2)nc2c(-c3ccccc3)cccc12,.,10,3,0,3,.,.,.
COC(=O)C1CCN(C(=O)CN2C(=O)NC(CC(C)C)C2=O)CC1 (stereo unspecified),.,10,0,0,2,.,.,.
CCCNC(=O)c1ccc2c(=O)c(O)c(-c3ccc(C)cc3)[nH]c2c1,0.56,58*,0,1,4,7,51*,48*
O=C(Nc1nc2ccc(F)cc2s1)C1CCN(S(=O)(=O)c2cc([N+](=O)[O-])ccc2Cl)CC1,0.3,88*,-2,10,-7,-37,78*,25
CN(C)C=Nc1ncc2c([nH]c3ccccc32)c1C#N,0.47,72*,1,1,-1,28,82*,23
Cc1ccc2cc3cc(C(=O)NCc4ccc5c(c4)OCO5)oc3nc2c1,0.23,68*,1,2,1,-8,28,.
CN(C(=O)CN1C(=O)S/C(=C\c2ccc(Cl)cc2)C1=O)C1CCS(=O)(=O)C1 (stereo unspecified),.,12,0,-1,-4,.,.,.
CC1Cc2ccccc2N1C(=O)COC(=O)c1ccc(Cl)c(S(=O)(=O)N2CCOCC2)c1 (stereo unspecified),.,17,-3,3,15,.,.,.
CCN(CCCNC(=O)c1cc2c(-c3cccc(OC)c3)nn(C)c2s1)Cc1ccccc1,.,55*,-2,0,26,.,26,.
COc1ccc(/C=C/C(=O)C(C(N)=O)=C2SCCS2)cc1,3.1,-11,-1,6,6,-5,.,.
O=c1c(-c2ccccc2)c1-c1ccccc1,.,54*,-5,58*,.,.,12,.
Cc1nnnn1/C(=C\c1ccccc1)C(=O)OCC(=O)Nc1ccc(Cl)cc1F,.,67*,-5,6,6,.,61*,61*
CNc1ccc(/C=C(\C#N)c2ccccn2)cc1[N+](=O)[O-],0.12,8,4,4,-8,-7,.,.
Cc1cccc(C)c1NC(=O)CSc1nc(C2CC2)nc2ccccc12,.,22,1,0,4,.,.,.
O=C(Nc1ccc(NC(=S)NC(=O)C(c2ccccc2)c2ccccc2)cc1)c1ccccc1,-1.1,51*,-4,1,-2,.,49*,42*
O=C(CNC(=O)N1CC(=O)Nc2ccccc21)Nc1ccc(F)c(Cl)c1,.,2,-3,1,-6,.,.,.
O=[N+]([O-])c1ccc(N=Nc2ccc(O)cc2O)cc1,-0.56,98*,2,6,10,14,56*,30
COc1ccc(-c2nc3ccccc3[nH]2)cc1,-1,-67,-5,-4,-7,-8,.,.
CC(C)CN(C(=O)COc1ccc(-c2nnco2)cc1)C1CCS(=O)(=O)C1 (stereo unspecified),.,-18,0,-1,6,.,.,.
SMILES,Dynein cargo inh,Mdm2-MdmX inh,UPR XBP1 act,CHOP UPR activ,Beta2AR agonist,Mdm2 ligase inh,Mdm2-MdmX conf,Full FLuc ctr
CN(C(=S)Nc1ccc(SC(F)F)cc1)C(c1ccccc1)c1ccccc1,.,56*,-2,1,3,.,7,.
COc1cc(/C=N\NC(=O)c2ccc(-c3ccccc3)cc2)ccc1OCC(N)=O,.,50*,7,26,18,.,31,.
COc1ccc(-n2c(C)cc(C(=O)CSc3ccc(NC(C)=O)cc3)c2C)cc1,-0.63,-63,2,2,-1,-17,.,.
CN(C)CCNC(=O)/C(=C/c1ccc(-c2ccc(Cl)cc2)o1)NC(=O)c1ccccc1,4.6,.,.,.,8,-5,.,.
Cc1ccc(C)c(-c2cc(C(=O)Nc3sc(C)c(C)c3C(N)=O)c3ccccc3n2)c1,0.27,51*,-1,4,9,2,18,.
COCCNC(=O)Cc1c(C)c2c(cc(C)c3c(C(C)(C)C)coc32)oc1=O,.,67*,15,5,33,.,44*,64*
CCc1ccc(N=c2c([N+](=O)[O-])nn(-c3ccc4c(c3)OCCO4)n2O)cc1,0.44,41,-1,0,1,-3,.,.
N#Cc1ccccc1OCC(=O)OCC(=O)NC1CCS(=O)(=O)C1 (stereo unspecified),.,-4,-2,0,-2,.,.,.
CC(=O)c1sc2nc(-c3cccs3)ccc2c1N,-0.69,-7,1,4,-12,-4,.,.
Cc1cc(S(=O)(=O)ON2C(=O)c3ccccc3C2=O)ccc1F,.,.,.,.,-3,.,.,.
CCOC(=O)Cc1nnc(NC(=O)CCc2ccccc2)s1,.,-6,1,5,5,.,.,.

# Screens deposited in PubChem by several laboratories.
